# From PubChem BioAssay
# VIM-2 inhibitor: inhibitors of Pseudomonas aeruginosa VIM-2 metallo-beta-lactamase. purified VIM-2, nitrocefin hydrolysis, epi-absorbance fluorescence. inhibition, % at 5.6 µM. 290,000 compounds, 0.89% hits;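 active = inhibition above the mean of all tested compounds plus 3 SD, cutoff set per screening run, cut at about 7.5% in these data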;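 note: red hydrolysis product quenches plate fluorescence so inhibitors raise well fluorescence; 0% = enzyme with DMSO and 100% = DMSO without enzyme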
# PglD inh: blocks C. jejuni PglD acetyltransferase activity. purified PglD enzyme, DTNB colorimetric CoA detection. inhibition, % at 12.5 µM. 360,000 compounds, 0.098% hits. AID 602405; in the data active = inhibition above about 16%, passing the limit was not always enough
# PDI turbidity: inhibitors of human protein disulfide isomerase; P07237; PDI insulin aggregation turbidity, A650, 90 min; inhibition, % at 10 µM; 350,000 compounds, 0.052% hits;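 active = mean inhibition across replicates of 30% or more, whatever share of single replicates reach that level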
# ERp5 inh: inhibitors of human ERp5; 350,000 compounds, 0.05% hits; ERp5 insulin aggregation, absorbance 650 nm, 90 min; AID 651711; inhibition, % at 9.99 µM; Q15084;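 active = mean replicate inhibition above about 25%, with every replicate also reaching it, limit read from the data, passing the limit was not always enough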
# Target sequence (Q15084 whole entry, looked up): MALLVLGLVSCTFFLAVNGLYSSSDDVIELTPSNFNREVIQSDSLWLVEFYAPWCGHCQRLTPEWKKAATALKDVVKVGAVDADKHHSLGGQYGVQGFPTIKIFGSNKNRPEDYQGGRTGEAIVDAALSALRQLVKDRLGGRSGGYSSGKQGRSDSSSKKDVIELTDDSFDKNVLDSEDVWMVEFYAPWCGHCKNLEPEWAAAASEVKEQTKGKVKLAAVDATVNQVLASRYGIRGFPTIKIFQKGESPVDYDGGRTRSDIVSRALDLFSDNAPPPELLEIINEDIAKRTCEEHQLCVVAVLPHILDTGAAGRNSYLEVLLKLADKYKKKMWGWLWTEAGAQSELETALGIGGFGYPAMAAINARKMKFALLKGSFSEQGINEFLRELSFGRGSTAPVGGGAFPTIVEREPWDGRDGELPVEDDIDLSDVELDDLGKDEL
# IMP-1 inh-1: inhibitors of Pseudomonas aeruginosa IMP-1 metallo-beta-lactamase | purified IMP-1, nitrocefin hydrolysis, epi-absorbance fluorescence | inhibition, % at 5.6 µM | 290,000 compounds, 0.45% hits | AID 1556;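 active = inhibition above the mean plus 3 SD of all compounds in the same screening run, cut at about 4.5% in these data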;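 note: 0% = IMP-1 with DMSO and 100% = DMSO wells lacking enzyme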
#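 Assay system: purified IMP-1; Quantity: IMP-1 0.2 nM before substrate addition; Medium: HEPES buffer pH 7.1 with ZnSO4 and Brij 35; Incubation: 15 min enzyme–compound preincubation, then 25 min nitrocefin reaction, 25 °C; Signal: fluorescence quenching readout, ex 480/em 530 nm; Controls: DMSO with and without IMP-1; Repeats: singlicate testing.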
# PvdQ inh: P. aeruginosa PvdQ acylase inhibition; purified PvdQ acylase, fluorescence plate reader; inhibition, % at 10 µM; 340,000 compounds, 0.063% hits; in the data active = inhibition above about 30%, passing the limit was not always enough;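 note: 0% = vehicle neutral wells and 100% = reference inhibitor wells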
# IMP-1 inh-2: selectivity counter-screen for VIM-2 inhibitors: IMP-1 metallo-beta-lactamase inhibitors | shares compounds with VIM-2 inhibitor | purified IMP-1, nitrocefin hydrolysis, epi-absorbance fluorescence | inhibition, % at 5.6 µM | 1,300 tested, under 10 active; call rule not given here;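 note: 0% = enzyme with vehicle and 100% = vehicle without enzyme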
# VIM-2 FRET ctr: counter-screen for VIM-2 inhibitors: epi-absorbance artifacts via FRET; shares compounds with VIM-2 inhibitor; purified VIM-2, CCF2 FRET substrate hydrolysis; inhibition, % at 5.6 µM; 1,300 compounds, 23% hits; AID 1857;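 active = inhibition above the mean of all tested compounds plus 3 SD, cut at about 19% in these data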;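 note: 0% = VIM-2 plus DMSO and 100% = no enzyme wells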
# TEM-1 counter: selectivity counter-screen for VIM-2 inhibitors: E. coli TEM-1 inhibitors. shares compounds with VIM-2 inhibitor. Purified TEM-1, nitrocefin hydrolysis, epi-absorbance fluorescence. inhibition, % at 5.6 µM. 1,300 compounds, 3% hits. AID 1866;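 active = inhibition above that campaign's mean inhibition plus 3 SD, cut at about 0.46% in these data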;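 note: 0% = TEM-1 with DMSO and 100% = TEM-1 with 100 µM potassium clavulanate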
# Target sequence (P62593 whole entry, looked up): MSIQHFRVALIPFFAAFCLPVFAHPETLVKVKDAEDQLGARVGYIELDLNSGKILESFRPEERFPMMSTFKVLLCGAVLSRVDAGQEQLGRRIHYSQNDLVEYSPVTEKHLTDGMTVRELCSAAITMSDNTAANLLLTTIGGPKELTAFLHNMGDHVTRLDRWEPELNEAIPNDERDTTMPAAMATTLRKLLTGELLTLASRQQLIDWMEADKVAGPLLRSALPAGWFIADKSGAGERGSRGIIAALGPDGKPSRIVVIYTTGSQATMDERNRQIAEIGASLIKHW
# VIM-2 confirm 2: confirmation of P. aeruginosa VIM-2 metallo-beta-lactamase inhibitors. shares compounds with VIM-2 inhibitor. inhibition, % at 5.6 µM. 1,300 compounds, 96% hits. purified VIM-2, nitrocefin hydrolysis, epi-absorbance. AID 2187;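 active = inhibition of the VIM-2 beta-lactamase enzyme above about 11% from the earlier first-round screen, limit read from the data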;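 note: 0% = VIM-2 with DMSO and 100% = buffer wells without enzyme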
# * = called active by the depositor; / = no result given. This is a sample that favours compounds with a hit; in the whole collection about 1% have one here.
SMILES,VIM-2 inhibitor,PglD inh,PDI turbidity,ERp5 inh,IMP-1 inh-1,PvdQ inh,IMP-1 inh-2,VIM-2 FRET ctr,TEM-1 counter,VIM-2 confirm 2
Cc1c(C)c2c(OCC(=O)N[C@@H](C)C(=O)O)cc3c(c2oc1=O)CCC(C)(C)O3,46*,1,-6,-1,-3,-4,-2,70*,-6,53*
CSc1nc(NCCCN(C)C)c2c3c(sc2n1)CN(C)CC3,25*,/,/,1,-3,/,-2,1,-5,37*
Cc1ccccc1OCC(=O)N/N=C/c1ccccn1,0,/,-4,1,-2,-13,/,/,/,/
Cc1nc(Nc2ccncc2)c2oc3ccccc3c2n1,45*,/,6,20,0,-2,-3,-2,-6,57*
O=C(c1ccc(F)cc1)N1CCCCN2[C@H](CO)[C@@H](c3ccc(-c4ccc(F)cc4)cc3)[C@@H]2C1,/,-1,/,-4,/,/,/,/,/,/
CCc1cc(=O)oc2c(C)c(OC(C)C(=O)NCCCn3ccnc3)ccc12 (stereo unspecified),20*,-4,2,-3,-1,-11,-2,-7,-6,30*
CCSc1nccc(-c2nn(-c3ccc(C)cc3)ccc2=O)n1,28*,6,-1,/,0,-3,-1,4,0,39*
CCN(CC)c1nc(Oc2ccc(C(=O)NN)cc2)nc(Oc2ccc(C(=O)NN)cc2)n1,70*,/,0,3,-3,-22,-4,8,-7,82*
CCC(=O)NC[C@H]1[C@@H](c2ccc(C3=CCCC3)cc2)[C@@H](CO)N1C(=O)CC,/,/,/,7,/,/,/,/,/,/
Cc1c(C)c2c(OCC(=O)Nc3cccnc3)cc3c(c2oc1=O)CCC(C)(C)O3,42*,1,/,2,-3,-12,-3,0,-5,52*
Oc1ccc(Nc2nc(N3CCCC3)c3ccccc3n2)cc1,31*,0,-7,7,-3,9,-2,-4,-3,49*
COc1ccc2c3c([nH]c2c1)[C@@H](CO)N(C(=O)Nc1cccc(F)c1)CC31CN(S(=O)(=O)c2cccc(C)c2)C1,/,/,/,2,/,/,/,/,/,/
CC1CCCC(C)N1C(=O)CSc1nnc(NC(=O)c2cccs2)s1 (stereo unspecified),20*,1,-3,/,-2,-14,-4,52*,-6,37*
COc1ccc(-c2ccnc3ncnn23)cc1,-2,/,0,2,-2,-30,/,/,/,/
CCN1CCN(CC(O)COc2ccc(C)c(C)c2)CC1 (stereo unspecified),-4,-2,-8,-1,-4,-10,/,/,/,/
O=C(COc1ccc2c3c(c(=O)oc2c1)CCC3)NCc1cccnc1,17*,3,4,/,-3,-16,-3,-1,-6,27*
CS(=O)(=O)N1CC2(C1)[C@H](c1ccccc1)[C@H](CO)N2C(=O)c1ccccc1,/,/,/,0,/,/,/,/,/,/
COc1ccc(NC(=O)Nc2ccc3c(c2)CC(=O)N([C@H](C)CO)C[C@@H](C)[C@@H](CN(C)C(=O)Nc2cccc4ccccc24)O3)cc1,/,2,/,/,/,/,/,/,/,/
O=c1c2ccccc2cnn1Cc1n[nH]c(=S)n1C1CC2CCC1C2 (stereo unspecified),15*,/,-6,2,-4,-6,-3,38*,-6,21*
O=C(C[C@H]1C=C[C@@H](NC(=O)Nc2ccc3c(c2)OCO3)[C@H](CO)O1)NCc1ccc(Cl)cc1,/,-1,/,-2,/,/,/,/,/,/
C=CCn1c2ccccc2c2nnc(SCC(=O)O)nc21,2,4,-3,1,-1,-2,/,/,/,/
O=C1NN(c2ccccc2)C(=O)C2C1C1C=CC2C12CC2 (stereo unspecified),-1,-9,-8,/,-4,53*,/,/,/,/
C[C@@H]1CN([C@H](C)CO)C(=O)c2cc(-c3cccc(C#N)c3)cnc2O[C@@H]1CN(C)C(=O)c1ccccn1,/,1,/,-3,/,/,/,/,/,/
O=C1CCc2cc(S(=O)(=O)NCc3ccc(Cl)cc3)cc3c2N1CC3,/,-2,-5,2,/,-5,/,/,/,/
COc1ccc(-c2cnc3c(c2)C(=O)N([C@H](C)CO)C[C@H](C)[C@@H](CN(C)Cc2ccc(C(=O)O)cc2)O3)cc1,/,-2,/,-7,/,/,/,/,/,/
SMILES,VIM-2 inhibitor,PglD inh,PDI turbidity,ERp5 inh,IMP-1 inh-1,PvdQ inh,IMP-1 inh-2,VIM-2 FRET ctr,TEM-1 counter,VIM-2 confirm 2
O=C1CCCC/C1=C/Nc1cccc(C(F)(F)F)c1,13*,/,-3,3,-3,-6,-2,30*,1.4*,25*
CCOC(=O)c1cc(=O)[nH]c2ccccc12,-4,/,-5,1,-4,-7,/,/,/,/
CCOC(=O)c1c(C)n(-c2ccc(C)cc2)c2ccc(OCC(O)CN3CCN(C)CC3)cc12 (stereo unspecified),15*,/,-2,4,-1,6,-3,-1,-6,26*
Cc1c(Cl)c(-c2n[nH]c(=S)n2-c2ccccc2)nn1C,19*,0,2,/,-5,-21,-3,44*,-8,27*
O=C(CSc1nnc(NC(=O)c2ccccc2[N+](=O)[O-])s1)NC1CCCC1,15*,-1,8,9,-2,7,-3,32*,-7,19*
Nc1cccc2c1C(=O)N(C(=O)/C=C/c1cccc(F)c1)C2=O,-1,/,-5,8,1,-3,/,/,/,/
CC=Cc1ccc2n(c1=O)C[C@H]1[C@H](CO)[C@@H](C(=O)OC)N(CCc3ccccc3)[C@@H]21 (mixture of isomers),/,1,/,-3,/,/,/,/,/,/
Cc1c(C)c2c(OCC(=O)NCc3ccco3)cc3c(c2oc1=O)CCC(C)(C)O3,2,-1,/,-7,-1,-9,/,/,/,/
Clc1cccc(-c2ccc(/C=N/n3cnnc3)o2)c1Cl,29*,7,0,0,-3,-7,-3,-8,-5,64*
Oc1c(Br)cc(Br)cc1C=Nc1ccc2[nH]ncc2c1,-1,/,-11,-9,4,2,/,/,/,/
O=C(CSc1nnc(NC(=O)c2cccc(F)c2)s1)NCc1ccco1,33*,1,8,3,-2,-22,-4,54*,-4,39*
Cc1ccc(Cn2ncc3c(NN)ncnc32)cc1,41*,0,7,4,-2,-12,-4,-10,-5,58*
